Converted amounts (≈) assume the structure as drawn.
Assays:
Format in all cases: functional
Cryptococcus neoformans = test: Minimum inhibitory concentration tested in vitro against Cryptococcus neoformans
Summary of the method: (§1)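 Robotic broth microdilution: DMSO stocks diluted in broth to a starting 20 µg/mL, serial 2-fold dilutions. Yeasts grown on Sabouraud dextrose agar, 35°C, 24 h, suspended in saline and adjusted to 1 × 10^5 conidia/mL in Sabouraud dextrose broth (hemacytometer count).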

Candida albicans = test: Minimum inhibitory concentration tested in vitro against Candida albicans; summary of the method: as §1
Mus musculus [1] = test: Effective dose against Candida albicans tested in infected mice on intraperitoneal administration; settings: ip
Summary of the method: (§2)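 C. albicans systemic infection in mice: 2 × 10^6 blastoconidia iv (0.1 mL, lateral tail vein). Dosed ip (0.2 mL) at 0, 4, 24 and 48 h post-infection at 20, 10 and 5.0 mg/kg, six mice per level, in 4.0% hydroxypropyl β cyclodextrin/sodium acetate pH 7.0/1.75% dextrose; vehicle-dosed infected controls (10). Morbidity/mortality followed 7 days; ED50 by Reed–Muench.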

Aspergillus fumigatus = test: Minimum inhibitory concentration tested in vitro against Aspergillus fumigatus
Summary of the method: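 A. fumigatus broth microdilution: spores teased from mycelia grown on potato dextrose agar into 0.1% Tween 80/saline, adjusted to 1 × 10^5 spores/mL in Sabouraud broth. Compounds from DMSO, starting at 20 µg/mL, serial 2-fold dilutions.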

Histoplasma capsulatum = test: Minimum inhibitory concentration tested in vitro against Histoplasma capsulatum
Summary of the method: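 Robotic broth microdilution. Compounds dissolved in 100% DMSO, diluted in broth to start at 20 µg/mL in the first wells after inoculum, then serial 2-fold dilutions. Conidia suspended in saline and adjusted to 1 × 10^5 conidia/mL in Sabouraud dextrose broth. Incubated 48 h at 35 °C in ambient air. MIC = lowest concentration inhibiting 90–100% of visible growth vs untreated controls.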

Candida parapsilosis = test: Minimum inhibitory concentration tested in vitro against Candida parapsilosis; summary of the method: as §1
Mus musculus [2] = test: Effective dose administered intraperitoneally against Candida albicans infected mice; settings: ip; summary of the method: as §2
[3] = Cryptococcus neoformans, read-out: MIC
[4] = Candida albicans, read-out: MIC
[5] = Aspergillus fumigatus, read-out: MIC
[6] = Histoplasma capsulatum, read-out: MIC
[7] = Lodderomyces parapsilosis, read-out: MIC

## C/C=C1/NC(=O)[C@H]([C@H](C)O)NC(=O)[C@H](CCN)NC(=O)[C@H](CCCCN)NC(=O)[C@H](CC(=O)O)NC(=O)[C@@H](CCN)NC(=O)[C@@H](NC(=O)CC(O)C(O)CCCCCCCCCC)COC(=O)[C@H]([C@H](O)CCl)NC(=O)[C@H]([C@H](O)C(=O)O)NC1=O (stereo not given in full)
Cryptococcus neoformans; [3]
  MIC: 0.078 µg/mL (≈ 0.0637 µM)
Candida albicans; [4]
  MIC: 0.625 µg/mL (≈ 0.511 µM)
Mus musculus [1]
  ED50: 7.1 mg/kg
Aspergillus fumigatus; [5]
  MIC: 10 µg/mL (≈ 8.17 µM)

## C/C=C1/NC(=O)[C@H]([C@H](C)O)NC(=O)[C@H](CCN)NC(=O)[C@H](CCCCN)NC(=O)[C@H](CC(=O)O)NC(=O)[C@@H](CCN)NC(=O)[C@@H](NC(=O)CCCCCCCCCCCCCCC)COC(=O)[C@H]([C@H](O)CCl)NC(=O)[C@H]([C@H](O)C(=O)O)NC1=O
Histoplasma capsulatum; [6]
  MIC: 10 µg/mL (≈ 8.2 µM)
Cryptococcus neoformans; [3]
  MIC: 1.25 µg/mL (≈ 1.02 µM)
Candida albicans; [4]
  MIC: 10 µg/mL (≈ 8.2 µM)
Candida parapsilosis; [7]
  MIC: 10 µg/mL (≈ 8.2 µM)

## C/C=C1/NC(=O)[C@H]([C@H](C)O)NC(=O)[C@H](CCN)NC(=O)[C@H](CCCCN)NC(=O)[C@H](CC(=O)O)NC(=O)[C@@H](CCN)NC(=O)[C@@H](NC(=O)C[C@@H](O)CCCCCCCCCCCCC)COC(=O)[C@H]([C@H](O)CCl)NC(=O)[C@H]([C@H](O)C(=O)O)NC1=O
Histoplasma capsulatum; [6]
  MIC: 5 µg/mL (≈ 4.05 µM)
Cryptococcus neoformans; [3]
  MIC: 5 µg/mL (≈ 4.05 µM)
Candida albicans; [4]
  MIC: 5 µg/mL (≈ 4.05 µM)
Aspergillus fumigatus; [5]
  MIC: 20 µg/mL (≈ 16.2 µM)
Candida parapsilosis; [7]
  MIC: 5 µg/mL (≈ 4.05 µM)

## C/C=C1/NC(=O)[C@H]([C@H](C)O)NC(=O)[C@H](CCN)NC(=O)[C@H](CCCCN)NC(=O)[C@H](CC(=O)O)NC(=O)[C@@H](CCN)NC(=O)[C@@H](NC(=O)CC(O)CCCCCCCCC)COC(=O)[C@H]([C@H](O)CCl)NC(=O)[C@H]([C@H](O)C(=O)O)NC1=O (stereo not given in full)
Cryptococcus neoformans; [3]
  MIC: 1.25 µg/mL (≈ 1.06 µM)
Candida albicans; [4]
  MIC: 10 µg/mL (≈ 8.48 µM)
Aspergillus fumigatus; [5]
  MIC: > 20 µg/mL

## C/C=C1/NC(=O)[C@H]([C@H](C)O)NC(=O)[C@H](CCN)NC(=O)[C@H](CCCCN)NC(=O)[C@H](CC(=O)O)NC(=O)[C@@H](CCN)NC(=O)[C@@H](NC(=O)CC(O)C(O)CCCCCCCCCCCC)COC(=O)[C@H]([C@H](O)CCl)NC(=O)[C@H]([C@H](O)C(=O)O)NC1=O (stereo not given in full)
Mus musculus [2]
  ED50: > 5 mg/kg
Cryptococcus neoformans; [3]
  MIC: 0.02 µg/mL (≈ 0.016 µM)
Candida albicans; [4]
  MIC: 0.078 µg/mL (≈ 0.0623 µM)
Aspergillus fumigatus; [5]
  MIC: 1.25 µg/mL (≈ 0.999 µM)

## C/C=C1/NC(=O)[C@H]([C@H](C)O)NC(=O)[C@H](CCN)NC(=O)[C@H](CCCCN)NC(=O)[C@H](CC(=O)O)NC(=O)[C@@H](CCN)NC(=O)[C@@H](NC(=O)CC(O)C(O)CCCCCCCCCCC)COC(=O)[C@H]([C@H](O)CCl)NC(=O)[C@H]([C@H](O)C(=O)O)NC1=O (stereo not given in full)
Cryptococcus neoformans; [3]
  MIC: 1.25 µg/mL (≈ 1.01 µM)
Candida albicans; [4]
  MIC: 2.5 µg/mL (≈ 2.02 µM)
Aspergillus fumigatus; [5]
  MIC: > 20 µg/mL

## C/C=C1/NC(=O)[C@H]([C@H](C)O)NC(=O)[C@H](CCN)NC(=O)[C@H](CCCCN)NC(=O)[C@H](CC(=O)O)NC(=O)[C@@H](CCN)NC(=O)[C@@H](NC(=O)CC(O)CCCCCCCCCCC)COC(=O)[C@H]([C@H](O)CCl)NC(=O)[C@H]([C@H](O)C(=O)O)NC1=O (stereo not given in full)
Mus musculus [2]
  ED50: 3.5 mg/kg
Cryptococcus neoformans; [3]
  MIC: 0.02 µg/mL (≈ 0.0166 µM)
Candida albicans; [4]
  MIC: 0.156 µg/mL (≈ 0.129 µM)
Aspergillus fumigatus; [5]
  MIC: 10 µg/mL (≈ 8.28 µM)

## C/C=C1/NC(=O)[C@H]([C@H](C)O)NC(=O)[C@H](CCN)NC(=O)[C@H](CCCCN)NC(=O)[C@H](CC(=O)O)NC(=O)[C@@H](CCN)NC(=O)[C@@H](NC(=O)C[C@H](O)CCCCCCCCCCCCC)COC(=O)[C@H]([C@H](O)CCl)NC(=O)[C@H]([C@H](O)C(=O)O)NC1=O (stereo in doubt; form 1)
Histoplasma capsulatum; [6]
  MIC: 0.156 µg/mL (≈ 0.126 µM)
Cryptococcus neoformans; [3]
  MIC: < 0.01 µg/mL
Candida albicans; [4]
  MIC: 0.039 µg/mL (≈ 0.0316 µM)
Aspergillus fumigatus
  MIC: 0.312 µg/mL (≈ 0.252 µM)
Candida parapsilosis; [7]
  MIC: 0.039 µg/mL (≈ 0.0316 µM)

## C/C=C1/NC(=O)[C@H]([C@H](C)O)NC(=O)[C@H](CCN)NC(=O)[C@H](CCCCN)NC(=O)[C@H](CC(=O)O)NC(=O)[C@@H](CCN)NC(=O)[C@@H](NC(=O)CC(O)CCCCCCCCCCCCC)COC(=O)[C@H]([C@H](O)CCl)NC(=O)[C@H]([C@H](O)C(=O)O)NC1=O (stereo in doubt; form 1)
Histoplasma capsulatum; [6]
  MIC: 0.312 µg/mL (≈ 0.252 µM)
Cryptococcus neoformans; [3]
  MIC: < 0.01 µg/mL
Candida albicans; [4]
  MIC: 0.156 µg/mL (≈ 0.126 µM)
Aspergillus fumigatus; [5]
  MIC: 1.25 µg/mL (≈ 1.01 µM)
Candida parapsilosis; [7]
  MIC: 0.156 µg/mL (≈ 0.126 µM)

## C/C=C1/NC(=O)[C@H]([C@H](C)O)NC(=O)[C@H](CCN)NC(=O)[C@H](CCCCN)NC(=O)[C@H](CC(=O)O)NC(=O)[C@@H](CCN)NC(=O)[C@@H](NC(=O)C[C@H](O)CCCCCCCCCCCCC)COC(=O)[C@H]([C@H](O)CCl)NC(=O)[C@H]([C@H](O)C(=O)O)NC1=O (stereo in doubt; form 2)
Histoplasma capsulatum
  MIC: 0.156 µg/mL (≈ 0.126 µM)
Candida albicans
  MIC: 0.039 µg/mL (≈ 0.0316 µM)
Aspergillus fumigatus
  MIC: 0.625 µg/mL (≈ 0.506 µM)
Candida parapsilosis
  MIC: 0.02 µg/mL (≈ 0.0162 µM)

## C/C=C1/NC(=O)[C@H]([C@H](C)O)NC(=O)[C@H](CCN)NC(=O)[C@H](CCCCN)NC(=O)[C@H](CC(=O)O)NC(=O)[C@@H](CCN)NC(=O)[C@@H](NC(=O)CC(O)CCCCCCCCCCCCC)COC(=O)[C@H]([C@H](O)CCl)NC(=O)[C@H]([C@H](O)C(=O)O)NC1=O (stereo in doubt; form 2)
Mus musculus [2]
  ED50: 2.5 mg/kg
Cryptococcus neoformans
  MIC: 0.005 µg/mL (≈ 0.00405 µM)
Candida albicans
  MIC: 0.156 µg/mL (≈ 0.126 µM)
Aspergillus fumigatus
  MIC: 0.625 µg/mL (≈ 0.506 µM)

From ChEMBL document CHEMBL1133996, “The synthesis of pseudomycin C' via a novel acid promoted side-chain deacylation of pseudomycin A” (2001)
